Assay results from ChEMBL document CHEMBL1833841, “Synthesis and biological evaluation of a novel class of isatin analogs as dual inhibitors of tubulin polymerization and Akt pathway” (Bioorg Med Chem, 2011).
Where a name gives a salt, the structure may show the parent alone. Active and inactive are the calls of the source. The rule behind the calls is not given here.

How the values were obtained:
HT-29 [1] = assay: Cytotoxicity against human HT-29 cells after 48 hrs by MTS assay; assay type: functional, cell-based; settings: HT-29, 48 h
In short: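 HT29 cells maintained in RPMI with 10% FBS. 5×10^3 cells/well were left to adhere 24 h, then exposed 48 h to compound (DMSO stock diluted in DMEM, 0.5–50 µM). MTS absorbance at 490 nm normalized to control. IC50 from sigmoidal variable-slope fit. Triplicates, at least two independent experiments.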

MCF7 = assay: Cytotoxicity against human MCF7 cells after 48 hrs by MTS assay; assay type: functional, cell-based; settings: MCF7, 48 h
In short: (§1)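 A549, MCF-7 and UACC903 cells grown in DMEM with 10% FBS at 37°C, 5% CO2. 5×10^3 cells/well were left to adhere 24 h, then treated 48 h with compound (DMSO stock diluted in DMEM, 0.5–50 µM). MTS read at 490 nm and normalized to control. Dose-response fitted as sigmoidal, variable slope. Triplicates from at least two independent experiments.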

A549 = assay: Cytotoxicity against human A549 cells after 48 hrs by MTS assay; assay type: functional, cell-based; settings: A549, 48 h; in short: as §1
UACC-903 = assay: Cytotoxicity against human UACC903 cells after 48 hrs by MTS assay; assay type: functional, cell-based; settings: UACC-903, 48 h; in short: as §1
HT-29 [2] = assay: Induction of apoptosis in human HT-29 cells assessed as viable cells at 1.25 uM after 24 hrs by PE annexin V and 7-Aminoactinomycin D staining-based flow cytometry (reference value: 93.2%); assay type: functional; settings: HT-29, 24 h, read-out: Activity
In short: (§2)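 HT29 cells were treated with 1.25–5.0 µM compound or DMSO for 24 h at 37°C, harvested by low-speed centrifugation and washed twice in cold PBS. They were resuspended in binding buffer at 1×10^6 cells/ml, stained with PE annexin V and 7-AAD for 15 min at RT in the dark, and quantified by flow cytometry.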

[3] = target: RAC-alpha serine/threonine-protein kinase (Homo sapiens) (UniProt P31749); assay: Inhibition of AKT phosphorylation in human HT-29 cells assessed as p-AKT level at 1 uM after 24 hrs by Western blotting; assay type: cell-based
Chain of RAC-alpha serine/threonine-protein kinase (Homo sapiens) (P31749 whole entry): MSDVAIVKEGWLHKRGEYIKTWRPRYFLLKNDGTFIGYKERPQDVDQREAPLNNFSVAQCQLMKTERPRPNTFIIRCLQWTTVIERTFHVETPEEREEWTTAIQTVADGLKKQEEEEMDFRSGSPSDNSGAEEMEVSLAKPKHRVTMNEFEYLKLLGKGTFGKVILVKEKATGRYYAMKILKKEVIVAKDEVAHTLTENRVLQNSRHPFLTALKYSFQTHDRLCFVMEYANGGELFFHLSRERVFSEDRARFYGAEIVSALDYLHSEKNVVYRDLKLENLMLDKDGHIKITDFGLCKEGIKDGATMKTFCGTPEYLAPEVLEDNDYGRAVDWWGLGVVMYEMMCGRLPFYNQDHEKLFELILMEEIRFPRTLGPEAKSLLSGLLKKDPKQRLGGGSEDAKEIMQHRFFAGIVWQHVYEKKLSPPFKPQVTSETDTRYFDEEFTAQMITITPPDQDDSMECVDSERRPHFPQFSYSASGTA
In short: (§3)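 HT29 cells treated 24 h with 1 or 2 µM compound or no drug. Lysed in HEPES/NaCl/EDTA/NP40 buffer with phosphatase and protease inhibitors. Protein equalized by Bradford, run on 10% gels, semi-dry transfer to nitrocellulose, blocked in 5% milk. Pan-Akt or phospho-Akt rabbit polyclonal primaries overnight at 4°C, HRP secondaries, chemiluminescence. β-actin loading control.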

MEF = assay: Cytotoxicity against mouse MEF cells after 48 hrs by MTS assay; assay type: cell-based
In short: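 Mouse embryonic fibroblasts exposed to compound for 48 h; viability then read by MTS colorimetric assay. IC50 derived from the viability data.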

HT-29 [4] = assay: Induction of apoptosis in human HT-29 cells assessed as early apoptotic cells at 1.25 uM after 24 hrs by PE annexin V and 7-Aminoactinomycin D staining-based flow cytometry (reference value: 1.37%); assay type: functional; in short: as §2
HT-29 [5] = assay: Induction of apoptosis in human HT-29 cells assessed as early apoptotic cells at 5 uM after 24 hrs by PE annexin V and 7-Aminoactinomycin D staining-based flow cytometry (reference value: 1.37%); assay type: functional; in short: as §2
HT-29 [6] = assay: Induction of apoptosis in human HT-29 cells after 24 hrs by PE annexin V and 7-Aminoactinomycin D staining-based flow cytometry; assay type: functional, cell-based; in short: as §2
HT-29 [7] = assay: Induction of apoptosis in human HT-29 cells assessed as DNA fragmentation at 5 uM after 48 hrs by TUNEL assay; assay type: functional, cell-based
In short: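 1×10^5 HT29 cells/well grown 24 h in 10% serum medium, then exposed to 5 µM compound. Fragmented DNA stained with ApopTag Red in situ kit, Hoechst nuclear counterstain. Red TUNEL-positive versus blue total nuclei scored by fluorescence microscopy.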

Bos taurus = organism: Bos taurus; assay: Inhibition of bovine brain tubulin polymerization at 10 uM after 1 hrs by fluorescence assay
In short: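 Compound at 10 µM final, DMSO as control. Fluorescence (ex 360, em 440 nm) read every 10 s for 1 h at 37°C, duplicate wells.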

HT-29 [8] = assay: Induction of apoptosis in human HT-29 cells assessed as viable cells at 2.5 uM after 24 hrs by PE annexin V and 7-Aminoactinomycin D staining-based flow cytometry (reference value: 93.2%); assay type: functional; settings: HT-29, 24 h, read-out: Activity; in short: as §2
HT-29 [9] = assay: Inhibition of AKT expression in human HT-29 cells assessed as total AKT level at 1 uM after 24 hrs by Western blotting; assay type: functional, cell-based; in short: as §3
HT-29 [10] = assay: Induction of apoptosis in human HT-29 cells assessed as dead cells at 1.25 uM after 24 hrs by PE annexin V and 7-Aminoactinomycin D staining-based flow cytometry (reference value: 1.33%); assay type: functional
In short: (§4)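 HT29 cells (RPMI, 10% FBS) treated with 1.25, 2.5 or 5 μM, or DMSO control, for 24 h at 37 °C. Cells then harvested, washed twice in cold PBS and resuspended at 1×10^6 cells/ml in binding buffer. Stained with PE annexin V and 7-AAD for 15 min at RT in the dark, then analysed by flow cytometry. 7-AAD-positive cells counted as dead.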

HT-29 [11] = assay: Induction of apoptosis in human HT-29 cells assessed as dead cells at 5 uM after 24 hrs by PE annexin V and 7-Aminoactinomycin D staining-based flow cytometry (reference value: 1.33%); assay type: functional; in short: as §4
HT-29 [12] = assay: Induction of apoptosis in human HT-29 cells assessed as late apoptosis or necrotic cells at 5 uM after 24 hrs by PE annexin V and 7-Aminoactinomycin D staining-based flow cytometry (reference value: 4.1%); assay type: functional; in short: as §2
HT-29 [13] = assay: Induction of apoptosis in human HT-29 cells assessed as early apoptotic cells at 2.5 uM after 24 hrs by PE annexin V and 7-Aminoactinomycin D staining-based flow cytometry (reference value: 1.37%); assay type: functional; in short: as §2
HT-29 [14] = assay: Induction of apoptosis in human HT-29 cells at 1.25 uM after 24 hrs by PE annexin V and 7-Aminoactinomycin D staining-based flow cytometry; assay type: functional; in short: as §4
[15] = target: RAC-alpha serine/threonine-protein kinase (Homo sapiens) (UniProt P31749); assay: Inhibition of AKT phosphorylation in human HT-29 cells assessed as p-AKT level at 2 uM after 24 hrs by Western blotting; assay type: cell-based; in short: as §3
HT-29 [16] = assay: Induction of apoptosis in human HT-29 cells assessed as late apoptosis or necrotic cells at 2.5 uM after 24 hrs by PE annexin V and 7-Aminoactinomycin D staining-based flow cytometry (reference value: 4.1%); assay type: functional; in short: as §2
HT-29 [17] = assay: Induction of apoptosis in human HT-29 cells assessed as increase in caspase 3/7 activation after 24 hrs by fluorescence spectrophotometry; assay type: functional, cell-based
In short: (§5)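 HT29 cells seeded at 1×10^4/well and grown 24 h, then treated 24 h with 1.25–5 µM compound or DMSO. Equal volume of Apo-ONE caspase-3/7 reagent added, shaken 30 s, incubated 2 h at RT. Cleaved-substrate fluorescence read at ex 498/em 521 nm, expressed relative to DMSO cells. Means ± SD, triplicate, one representative experiment.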

HT-29 [18] = assay: Induction of apoptosis in human HT-29 cells assessed as dead cells at 2.5 uM after 24 hrs by PE annexin V and 7-Aminoactinomycin D staining-based flow cytometry (reference value: 1.33%); assay type: functional; in short: as §4
HT-29 [19] = assay: Induction of apoptosis in human HT-29 cells at 2.5 uM after 24 hrs by PE annexin V and 7-Aminoactinomycin D staining-based flow cytometry; assay type: functional; in short: as §4
HT-29 [20] = assay: Induction of apoptosis in human HT-29 cells assessed as viable cells at 5 uM after 24 hrs by PE annexin V and 7-Aminoactinomycin D staining-based flow cytometry (reference value: 93.2%); assay type: functional; settings: HT-29, 24 h, read-out: Activity; in short: as §2
HT-29 [21] = assay: Induction of apoptosis in human HT-29 cells assessed as late apoptosis or necrotic cells at 1.25 uM after 24 hrs by PE annexin V and 7-Aminoactinomycin D staining-based flow cytometry (reference value: 4.1%); assay type: functional; in short: as §2
HT-29 [22] = assay: Induction of apoptosis in human HT-29 cells at 5 uM after 24 hrs by PE annexin V and 7-Aminoactinomycin D staining-based flow cytometry (reference value: 6.8%); assay type: functional; in short: as §4
HT-29 [23] = assay: Induction of apoptosis in human HT-29 cells assessed as increase in caspase 3/7 activation after 24 hrs by fluorescence spectrophotometry relative to control; assay type: functional; set-up: concentration or dose not given beside the values; in short: as §5
HT-29 [24] = assay: Inhibition of AKT expression in human HT-29 cells assessed as total AKT level at 2 uM after 24 hrs by Western blotting; assay type: functional, cell-based; in short: as §3

SMILES: N#CSCCCN1C(=O)C(=O)c2cc(Br)cc(Br)c21
- IC50 (HT-29 [1]): 3.24 µM
- IC50 (MCF7): 9.78 µM
- IC50 (A549): 3.53 µM
- IC50 (UACC-903): 2.89 µM

SMILES: O=C1C(=O)N(CCCCl)c2c(Br)cc(Br)cc21
- IC50 (HT-29 [1]): 2.57 µM
- IC50 (MCF7): 21.5 µM
- IC50 (A549): 5.27 µM
- IC50 (UACC-903): 8.57 µM

SMILES: N#CSCCCCN1C(=O)C(=O)c2cc(Br)cc(Br)c21
- IC50 (HT-29 [1]): 2.42 µM
- IC50 (MCF7): 22.1 µM
- IC50 (A549): 5.53 µM
- IC50 (UACC-903): 2.06 µM

SMILES: N#C[Se]CCCCN1C(=O)C(=O)c2cc(Br)cc(Br)c21
- IC50 (HT-29 [1]): 2.39 µM
- IC50 (MCF7): 1.53 µM
- IC50 (A549): 3.15 µM
- IC50 (UACC-903): 9.03 µM

SMILES: O=C1C(=O)N(CCCN=C=S)c2c(Br)cc(Br)cc21
- viability at 1.25 µM (HT-29 [2]): 91.5%
- inhibition [3]: inactive
- IC50 (MEF): > 20 µM
- Activity (HT-29 [4]): 2.83%
- Activity (HT-29 [5]): 4.78%
- Activity (HT-29 [6]): Dose-dependent effect
- IC50 (HT-29 [1]): 1.56 µM
- Activity (HT-29 [7]): Active
- inhibition (Bos taurus): 62%
- viability at 2.5 µM (HT-29 [8]): 78.8%
- inhibition (HT-29 [9]): inactive
- Activity (HT-29 [10]): 1.92%
- Activity (HT-29 [11]): 8.22%
- Activity (HT-29 [12]): 48.5%
- Activity (HT-29 [13]): 6.93%
- Activity (HT-29 [14]): 8.54%
- IC50 (MCF7): 8.96 µM
- IC50 (A549): 2.13 µM
- inhibition [15]: Active
- Activity (HT-29 [16]): 11.4%
- Activity (HT-29 [17]): Dose-dependent effect
- Activity (HT-29 [18]): 2.9%
- Activity (HT-29 [19]): 21.23%
- IC50 (UACC-903): 4.37 µM
- viability at 5 µM (HT-29 [20]): 38.5%
- Activity (HT-29 [21]): 3.79%
- Activity (HT-29 [22]): 61.5%
- fold change (FC) (HT-29 [23]): 16
- inhibition (HT-29 [24]): Active

SMILES: CC[C@]1(O)C[C@@H]2CN(CCc3c([nH]c4ccccc34)[C@@](C(=O)OC)(c3cc4c(cc3OC)N(C)[C@H]3[C@@](O)(C(=O)OC)[C@H](OC(C)=O)[C@]5(CC)C=CCN6CC[C@]43[C@@H]65)C2)C1 [VINBLASTINE SULFATE]
- IC50 (HT-29 [1]): 0.55 µM
- inhibition (Bos taurus): 66%
- IC50 (UACC-903): 1.65 µM

SMILES: O=C1C(=O)N(Cc2ccc(CBr)cc2)c2c(Br)cc(Br)cc21
- IC50 (HT-29 [1]): 5.1 µM
- IC50 (MCF7): 27.7 µM
- IC50 (A549): 7.86 µM
- IC50 (UACC-903): 2.64 µM
